Reference: ChEMBL document CHEMBL1124914, “Novel inhibitors of human renin. Cyclic peptides based on the tetrapeptide sequence Glu-D-Phe-Lys-D-Trp” (J Med Chem, 1990)
pIC50: −log10 of the molar value. Activity calls are given as the source filed them. The calls are words filed in the database; no cut-off is given here.

What was measured:
Renin (Homo sapiens) [1] = target: T1, Renin (Homo sapiens) (UniProt P00797); assay: Tested for inhibition against human renin at a concentration of 100 uM
T1 sequence (whole entry): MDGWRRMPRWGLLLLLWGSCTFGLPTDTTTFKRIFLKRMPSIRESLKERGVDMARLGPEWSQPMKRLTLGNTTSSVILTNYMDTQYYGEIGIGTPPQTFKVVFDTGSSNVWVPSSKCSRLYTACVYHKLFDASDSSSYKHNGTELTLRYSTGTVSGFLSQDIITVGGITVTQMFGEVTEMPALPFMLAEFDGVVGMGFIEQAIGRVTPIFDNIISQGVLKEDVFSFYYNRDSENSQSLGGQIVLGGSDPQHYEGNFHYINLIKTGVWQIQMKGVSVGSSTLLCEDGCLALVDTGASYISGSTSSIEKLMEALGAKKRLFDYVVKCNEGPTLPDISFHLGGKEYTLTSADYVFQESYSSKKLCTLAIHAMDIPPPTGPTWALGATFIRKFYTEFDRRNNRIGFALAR
In short: (§1)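 Partially purified human renal renin with human angiotensinogen partially purified from volunteer plasma (ammonium sulfate fractionation, DEAE-Sephacel). Final mix: 50 mM phosphate pH 7.0, 3 mM EDTA, 3 mM 8-hydroxyquinoline, 0.5 mM PMSF, 0.1% azide, 0.1% BSA, 1% DMSO. […] Incubation 120 min at 30 °C, stopped on ice. Angiotensin I measured by radioimmunoassay; percent inhibition of vehicle control rate.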

Renin (Homo sapiens) [2] = target: T1, Renin (Homo sapiens); assay: Tested for inhibition against human renin at a concentration of 100 uM; Inactive; in short: as §1
Renin = target: T2, Renin (Homo sapiens, UniProt P00797); assay: Inhibitory activity against human renin
T2 sequence (P00797 whole entry): T1 sequence (whole entry)
In short: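 Partially purified human renal renin with human angiotensinogen partially purified from volunteer plasma (ammonium sulfate fractionation, DEAE-Sephacel). Final mix: 50 mM phosphate pH 7.0, 3 mM EDTA, 3 mM 8-hydroxyquinoline, 0.5 mM PMSF, 0.1% azide, 0.1% BSA, 1% DMSO. Incubation 120 min at 30 °C, stopped on ice. Angiotensin I measured by radioimmunoassay; percent inhibition of vehicle control rate.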

Renin (Homo sapiens) [3] = target: T1, Renin (Homo sapiens); assay: Ratio of inhibitory activity of porcine renin to that of human renin; conditions: Sus scrofa
Renin (Sus scrofa) = assay: Inhibitory activity against porcine renin
Renin (Homo sapiens) [4] = target: T1, Renin (Homo sapiens); assay: Tested for inhibition against human renin at a concentration of 1 uM; in short: as §1
Renin (Homo sapiens) [5] = target: T1, Renin (Homo sapiens); assay: Tested for inhibition against human renin at a concentration of 10 uM; in short: as §1

Compound | inhibition (Renin (Homo sapiens) [1]) [%] | pIC50 (Renin) | other results
CC(C)(C)OC(=O)N[C@@H]1CCC(=O)N([C@@H](CCCCN)C(N)=O)C(=O)[C@@H](Cc2ccccc2)NC1=O | – | – | inhibition (Renin (Homo sapiens) [2]): inactive
COC(=O)[C@H](CCCCN)N1C(=O)CC[C@@H](NC(=O)OC(C)(C)C)C(=O)N[C@H](Cc2ccccc2)C1=O | – | – | inhibition (Renin (Homo sapiens) [2]): inactive
COC(=O)C(CCSC)NC(=O)[C@H](CC(C)C)NC(=O)C(Cc1c[nH]c2ccccc12)NC(=O)[C@H](CCCCN)N1C(=O)CC[C@@H](NC(=O)OCc2ccccc2)C(=O)N[C@H](Cc2ccccc2)C1=O (stereo in doubt) | – | 6.35 | –
COC(=O)[C@@H](CCSC)NC(=O)[C@H](CC(C)C)NC(=O)C(Cc1c[nH]c2ccccc12)NC(=O)[C@H](CCCCN)N1C(=O)CC[C@@H](NC(=O)OCc2ccccc2)C(=O)N[C@H](Cc2ccccc2)C1=O (stereo in doubt) | – | 6.54 | –
CC(=O)NCSC[C@@H]1NC(=O)[C@@H](CC(C)C)NC(=O)C(Cc2c[nH]c3ccccc23)NC(=O)[C@@H](CSCNC(C)=O)NC(=O)[C@H](Cc2ccccc2)NC1=O (stereo in doubt) | 56 | – | –
CC(=O)NCSC[C@H]1NC(=O)[C@H](Cc2ccccc2)NC(=O)CN(C)C(=O)[C@@H](CC(C)C)NC(=O)C(Cc2c[nH]c3ccccc23)NC1=O (stereo in doubt) | – | – | inhibition (Renin (Homo sapiens) [2]): inactive
CC(=O)NCSC[C@H]1NC(=O)[C@H](Cc2ccccc2)NC(=O)CNC(=O)[C@@H](CC(C)C)NC(=O)C(Cc2c[nH]c3ccccc23)NC1=O (stereo in doubt) | – | – | inhibition (Renin (Homo sapiens) [2]): inactive
CC(=O)NCSC[C@H]1NC(=O)[C@H](Cc2ccccc2)NC(=O)[C@@H]2CCCN2C(=O)[C@@H](CC(C)C)NC(=O)C(Cc2c[nH]c3ccccc23)NC1=O (stereo in doubt) | 38 | – | –
CC(C)C[C@H]1NC(=O)C(Cc2c[nH]c3ccccc23)NC(=O)[C@@H](CCCCN)N(C(=O)[C@@H](N)Cc2ccccc2)C1=O (stereo in doubt) | – | – | inhibition (Renin (Homo sapiens) [2]): inactive
CC(C)C[C@H]1NC(=O)C(Cc2c[nH]c3ccccc23)NC(=O)[C@@H](CCCCN)N(C(=O)[C@H](Cc2ccccc2)NC(=O)OCc2ccccc2)C1=O (stereo in doubt) | – | – | inhibition (Renin (Homo sapiens) [2]): inactive
COC(=O)[C@@H](NC(=O)C(Cc1c[nH]c2ccccc12)NC(=O)[C@H](CCCCN)N1C(=O)CC[C@@H](NC(=O)OCc2ccccc2)C(=O)N[C@H](Cc2ccccc2)C1=O)C1CCCCC1 (stereo in doubt) | 67 | – | –
COC(=O)[C@@H]1CCCN1C(=O)[C@H](CC(C)C)NC(=O)C(Cc1c[nH]c2ccccc12)NC(=O)[C@H](CCCCN)N1C(=O)CC[C@@H](NC(=O)OCc2ccccc2)C(=O)N[C@H](Cc2ccccc2)C1=O (stereo in doubt) | – | – | inhibition (Renin (Homo sapiens) [5]): 76%
COC(=O)[C@H](CC(C)C)NC(=O)C(Cc1c[nH]c2ccccc12)NC(=O)[C@@H](CCCCN)N1C(=O)C[C@H](NC(=O)OCc2ccccc2)C(=O)N[C@H](Cc2ccccc2)C1=O (stereo in doubt) | 32 | – | –
COC(=O)[C@H](CC(C)C)NC(=O)C(Cc1c[nH]c2ccccc12)NC(=O)[C@@H](CCCN)N1C(=O)C[C@H](NC(=O)OCc2ccccc2)C(=O)N[C@H](Cc2ccccc2)C1=O (stereo in doubt) | – | – | inhibition (Renin (Homo sapiens) [2]): inactive
COC(=O)[C@H](CC(C)C)NC(=O)C(Cc1c[nH]c2ccccc12)NC(=O)[C@@H]1CCC(=O)N[C@H](CCCCNC(=O)OCc2ccccc2)C(=O)N[C@@H](Cc2ccccc2)C(=O)N1 (stereo in doubt) | – | – | inhibition (Renin (Homo sapiens) [2]): inactive
COC(=O)[C@H](CC(C)C)NC(=O)C(Cc1c[nH]c2ccccc12)NC(=O)[C@H](CCCCN)N1C(=O)CSC[C@@H](NC(=O)OCc2ccccc2)C(=O)N[C@H](Cc2ccccc2)C1=O (stereo in doubt) | 53 | – | –
COC(=O)[C@H](CC(C)C)NC(=O)C(Cc1c[nH]c2ccccc12)NC(=O)[C@H](CCCN)N1C(=O)CC[C@H](NC(=O)OCc2ccccc2)C(=O)N[C@@H](Cc2ccccc2)C1=O (stereo in doubt) | 42 | – | –
COC(=O)[C@H](CCSC)NC(=O)[C@H](CC(C)C)NC(=O)C(Cc1c[nH]c2ccccc12)NC(=O)[C@H](CS)NC(=O)[C@H](Cc1ccccc1)NC(=O)[C@H](CS)NC(=O)OC(C)(C)C (stereo in doubt) | 22 | – | –

Continued, in another order:

inhibition (Renin (Homo sapiens) [1]) [%] | pIC50 (Renin) | Compound | other results
79 | – | CC(C)(C)OC(=O)N[C@@H]1CCC(=O)N([C@@H](CCCCN)C(=O)NCCc2c[nH]c3ccccc23)C(=O)[C@@H](Cc2ccccc2)NC1=O | –
33 | – | CC(Cc1c[nH]c2ccccc12)NC(=O)[C@H](CCCCN)N1C(=O)CC[C@@H](NC(=O)OC(C)(C)C)C(=O)N[C@H](Cc2ccccc2)C1=O (some centres not stated) | –
41 | – | CCC(Cc1c[nH]c2ccccc12)NC(=O)[C@H](CCCCN)N1C(=O)CC[C@@H](NC(=O)OC(C)(C)C)C(=O)N[C@H](Cc2ccccc2)C1=O (some centres not stated) | –
– | 6.09 | CC[C@@H](C)[C@H](NC(=O)C(Cc1c[nH]c2ccccc12)NC(=O)[C@H](CCCCN)N1C(=O)CC[C@@H](NC(=O)OCc2ccccc2)C(=O)N[C@H](Cc2ccccc2)C1=O)C(=O)NC (stereo in doubt) | –
– | 6.37 | CC(C)CCNC(=O)C(Cc1c[nH]c2ccccc12)NC(=O)[C@H](CCCCN)N1C(=O)CC[C@@H](NC(=O)COc2ccccc2)C(=O)N[C@H](Cc2ccccc2)C1=O (stereo in doubt) | Ratio (Renin (Homo sapiens) [3]): 19.2; pIC50 (Renin (Sus scrofa)): 5.09
– | 6.89 | CCC(C)CN[C@@H]1CCC(=O)N([C@@H](CCCCN)C(=O)NC(Cc2c[nH]c3ccccc23)C(=O)NCCC(C)C)C(=O)[C@@H](Cc2ccccc2)NC1=O (stereo in doubt) | –
– | 6.15 | CC(C)CCNC(=O)C(Cc1c[nH]c2ccccc12)NC(=O)[C@H](CCCCN)N1C(=O)CC[C@@H](N)C(=O)N[C@H](Cc2ccccc2)C1=O (stereo in doubt) | Ratio (Renin (Homo sapiens) [3]): 64.7; pIC50 (Renin (Sus scrofa)): 4.34
– | 6.07 | CCNC(=O)[C@H](CC(C)C)NC(=O)C(Cc1c[nH]c2ccccc12)NC(=O)[C@H](CCCCN)N1C(=O)CC[C@@H](NC(=O)OCc2ccccc2)C(=O)N[C@H](Cc2ccccc2)C1=O (stereo in doubt) | –
– | 5.77 | CC(C)(C)CNC(=O)C(Cc1c[nH]c2ccccc12)NC(=O)[C@H](CCCCN)N1C(=O)CC[C@@H](NC(=O)OCc2ccccc2)C(=O)N[C@H](Cc2ccccc2)C1=O (stereo in doubt) | –
– | 6.47 | CNC(=O)[C@H](CC(C)C)NC(=O)C(Cc1c[nH]c2ccccc12)NC(=O)[C@H](CCCCN)N1C(=O)CC[C@@H](NC(=O)OCc2ccccc2)C(=O)N[C@H](Cc2ccccc2)C1=O (stereo in doubt) | –
– | 5.72 | CC(C)CCNC(=O)C(Cc1c[nH]c2ccccc12)NC(=O)[C@H](CCCCN)N1C(=O)CC[C@@H](NCc2c[nH]c3ccccc23)C(=O)N[C@H](Cc2ccccc2)C1=O (stereo in doubt) | –
– | 6.68 | CC(C)CCNC(=O)C(Cc1c[nH]c2ccccc12)NC(=O)[C@H](CCCCN)N1C(=O)CC[C@@H](NC(=O)OC(C)(C)C)C(=O)N[C@H](Cc2ccccc2)C1=O (stereo in doubt) | Ratio (Renin (Homo sapiens) [3]): 40.4; pIC50 (Renin (Sus scrofa)): 5.07
– | 7.20 | CC(C)CCNC(=O)C(Cc1c[nH]c2ccccc12)NC(=O)[C@H](CCCCN)N1C(=O)CC[C@@H](NCC(C)(C)C)C(=O)N[C@H](Cc2ccccc2)C1=O (stereo in doubt) | Ratio (Renin (Homo sapiens) [3]): 113; pIC50 (Renin (Sus scrofa)): 5.15
93 | – | CC(C)CCNC(=O)C(Cc1c[nH]c2ccccc12)NC(=O)[C@H](CCCCN)N1C(=O)CC[C@@H](NC(C)C)C(=O)N[C@H](Cc2ccccc2)C1=O (stereo in doubt) | inhibition (Renin (Homo sapiens) [4]): 30%
69.2 | – | COC(=O)C(Cc1c[nH]c2ccccc12)NC(=O)[C@H](CCCCN)N1C(=O)CC[C@@H](NC(=O)OCc2ccccc2)C(=O)N[C@H](Cc2ccccc2)C1=O (stereo in doubt) | –
